For five compounds, IC50 results are on record in ChEMBL document CHEMBL1131210, “5-(5,6-Dichloro-2-indolyl)-2-methoxy-2,4-pentadienamides: novel and selective inhibitors of the vacuolar H+-ATPase of osteoclasts with bone antiresorptive activity” (J Med Chem, 1998).

For orientation: pIC50 means the negative decadic logarithm of the IC50, by convention in mol/L.

pIC50: −log10 of the molar value.

Test [1] is described as follows: In vitro inhibition of bone resorption by isolated Human osteoclastoma cells (ELISA). The class given is functional. An outline of the steps: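 Collagenase-dispersed osteoclastoma cells, negatively selected with HLA-I Dynabeads, were settled on bone slices at 4000 cells/well. Compound was added at several concentrations, with 8 slices per concentration. After 48 h in D-MEM, type I collagen fragments released into the supernatant were quantified by ELISA.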
On the technique in general: ELISA stands for enzyme-linked immunosorbent assay.

Test [2] concerns the target T1, V-type proton ATPase 116 kDa subunit a 1 (Gallus gallus, UniProt Q9I8D0). Kind of test: Compound was tested for inhibition of V-ATPase from Chicken adrenal glands(cAG). The class given is tissue-based, Adrenal gland. Put shortly: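 Bafilomycin-sensitive ATPase in purified microsomal membranes from whole chicken adrenal glands (two-step 35%/50% sucrose gradient), 20–40 μg protein/mL. Medium: 0.2 M sucrose, 50 mM KCl, 10 mM Hepes-Tris pH 7.4, 1 mM CDTA, 1 mM ATP, 0.1 mM molybdate, 5 μM valinomycin, 5 μM nigericin. Started with 5 mM MgSO4, 30 min at 37 °C, phosphate read by malachite green.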

Test [3] in a line: In vitro inhibition of bone resorption by isolated Human osteoclastoma cells by the number of excavations (pits/bone slice). Type of test: functional. Put shortly: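 Human giant-cell-tumour osteoclasts were HLA-I bead-depleted and seeded on bone slices (4000 cells/well), 8 slices per concentration, then cultured 48 h in D-MEM. Slices were glutaraldehyde-fixed and TRAP-stained, and cells were bleached off. Slices were gold-coated and resorption pits counted by light microscopy, expressed as pits/bone slice.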

Test [4] concerns the target T1, V-type proton ATPase 116 kDa subunit a 1. As to the kind of experiment: (§1) Compound was tested for inhibition of V-ATPase from Chicken osteoclasts (cOc). An outline of the steps: (§2)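 Bafilomycin-sensitive ATPase activity in sucrose-gradient-purified membrane vesicles from medullary bone of calcium-starved egg-laying hens, 20–40 μg protein/mL. Medium: 0.2 M sucrose, 50 mM KCl, 10 mM Hepes-Tris pH 8, 1 mM CDTA, 1 mM ATP, 0.1 mM molybdate, 5 μM valinomycin, 5 μM nigericin. Started with 5 mM MgSO4; 30 min, 37 °C; phosphate release by malachite green.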

Test [5] has as its target V-type proton ATPase subunit B, kidney isoform (Homo sapiens, UniProt P15313). As to the kind of experiment: Compound was tested for inhibition of V-ATPase from human kidney cortex(hK). An outline of the steps: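 Brush border membranes from frozen human kidney cortex, about 70 μg protein/mL. Bafilomycin-sensitive ATPase in 0.2 M sucrose, 50 mM KCl, 10 mM Hepes-Tris pH 7.4, 1 mM CDTA, 1 mM ATP, 0.1 mM molybdate, 5 μM valinomycin, 5 μM nigericin. Started with 5 mM MgSO4, 30 min at 37 °C, Pi measured colorimetrically (malachite green).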

Test [6] has as its target T1, V-type proton ATPase 116 kDa subunit a 1. The test is described as §1. Type of test: functional. An outline of the steps:
as §2

T1 sequence (Q9I8D0 whole entry): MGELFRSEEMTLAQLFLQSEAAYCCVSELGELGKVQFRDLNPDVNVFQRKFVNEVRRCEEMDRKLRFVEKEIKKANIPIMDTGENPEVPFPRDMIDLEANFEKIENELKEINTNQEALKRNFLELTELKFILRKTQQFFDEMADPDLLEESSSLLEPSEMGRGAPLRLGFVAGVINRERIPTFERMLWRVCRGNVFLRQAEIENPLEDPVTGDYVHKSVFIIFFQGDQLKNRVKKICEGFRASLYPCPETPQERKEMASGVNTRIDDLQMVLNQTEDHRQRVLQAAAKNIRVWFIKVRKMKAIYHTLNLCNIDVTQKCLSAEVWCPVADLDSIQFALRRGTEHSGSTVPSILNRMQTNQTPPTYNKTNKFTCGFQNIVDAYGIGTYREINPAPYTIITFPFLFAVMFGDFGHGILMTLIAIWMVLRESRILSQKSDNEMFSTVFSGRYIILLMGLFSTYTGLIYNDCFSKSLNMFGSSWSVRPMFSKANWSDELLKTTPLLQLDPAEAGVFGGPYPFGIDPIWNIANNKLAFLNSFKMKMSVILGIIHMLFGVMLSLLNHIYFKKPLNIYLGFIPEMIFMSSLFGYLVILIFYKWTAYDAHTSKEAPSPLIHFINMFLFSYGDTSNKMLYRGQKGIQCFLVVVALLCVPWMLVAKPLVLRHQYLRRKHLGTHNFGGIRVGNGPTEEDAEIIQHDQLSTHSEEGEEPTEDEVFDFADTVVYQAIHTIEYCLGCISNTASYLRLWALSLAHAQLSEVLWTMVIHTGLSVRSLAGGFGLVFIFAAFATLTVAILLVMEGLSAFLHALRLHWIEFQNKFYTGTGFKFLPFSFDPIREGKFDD
Chain of V-type proton ATPase subunit B, kidney isoform (P15313 whole entry, canonical isoform): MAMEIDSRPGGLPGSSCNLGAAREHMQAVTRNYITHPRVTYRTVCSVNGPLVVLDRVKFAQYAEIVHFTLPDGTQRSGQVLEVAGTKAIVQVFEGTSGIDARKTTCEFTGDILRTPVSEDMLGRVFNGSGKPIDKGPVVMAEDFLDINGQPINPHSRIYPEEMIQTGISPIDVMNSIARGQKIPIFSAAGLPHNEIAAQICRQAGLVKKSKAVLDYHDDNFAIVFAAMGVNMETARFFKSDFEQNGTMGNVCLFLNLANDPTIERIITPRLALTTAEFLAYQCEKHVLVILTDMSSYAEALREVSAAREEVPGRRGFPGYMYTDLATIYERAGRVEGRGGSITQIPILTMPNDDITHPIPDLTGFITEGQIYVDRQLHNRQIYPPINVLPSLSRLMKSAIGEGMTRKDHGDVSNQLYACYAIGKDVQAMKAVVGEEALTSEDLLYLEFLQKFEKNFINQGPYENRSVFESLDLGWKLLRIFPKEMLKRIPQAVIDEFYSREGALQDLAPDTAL

For `CO/C(=C\C=C\c1cc2cc(Cl)c(Cl)cc2[nH]1)C(=O)NC1C[C@H]2CC[C@@H](C1)N2C` (some centres not stated), the pIC50 in test [1] is 7.52; in test [2] it was 5.60; in test [3] it was 7.52; in test [4] it was 7.00; in test [5] it was 5.88.
On to `CO/C(=C\C=C\c1cc2cc(Cl)c(Cl)cc2[nH]1)C(=O)NCCCN1CCN(c2ncccn2)CC1`, for which the pIC50 in test [1] is 8.00; in test [2], 6.03; in test [3] it was 7.52; in test [4], 7.22; in test [5], 6.43.
On to `CO/C(=C\C=C\c1cc2cc(Cl)c(Cl)cc2[nH]1)C(=O)NC1CC(C)(C)NC(C)(C)C1`, for which the pIC50 in test [1] was 7.52; in test [2], 6.09; in test [3], 7.40; in test [4], 7.10; in test [5], 6.36.
As for `CCN(CC)CCCNC(=O)/C(=C/C=C/c1cc2cc(Cl)c(Cl)cc2[nH]1)OC`, the pIC50 in test [1] was 6.85; in test [2], 5.55; in test [3], 6.74; in test [4] it was 6.74; in test [5] it was 5.52.
For `COC(=O)/C(=C\C=C\c1cc2ccccc2[nH]1)OC`, the pIC50 in test [6] and in test [4] was 4.52 each time.
